High-throughput results as filed in PubChem BioAssay.
rRNA inh HTS: inhibitors of bacterial rRNA selective over humanized ribosomes | E. coli WT GFP vs humanized-ribosome RFP mutants, fluorescence, 24 h; stronger effect = lower value; DMSO median 0, no signal -100 | GFP signal change (wild-type ribosome), % (no concentration beside the values) | actives 1.6% (n = 350,000);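 active means significant combined selectivity score with lowered wild-type GFP, culture density cut under 30%, mutant RFP and density less affected; inactive means any of these conditions unmet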
PfHsp90 yeast 2: growth inhibition of yeast expressing Plasmodium Hsp90 | S. cerevisiae expressing PfHsp90, BacTiter-Glo ATP, 48 h; yeast lacking PDR1 and PDR3 efflux regulators | inhibition, % at 9.4 µM | actives 0.32% (n = 310,000);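 active means every replicate shows inhibition above about 80%, whatever the replicate mean, limit read from the data; inconclusive means mean inhibition reaches the set limit but some replicate falls short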;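 further: 0% = DMSO neutral controls and 100% = 20 µM radicicol positive controls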
DENV2 CPE: inhibitors of DENV2 cytopathic effect. CPE inhibition, % at 9.99 µM. actives 1.7% (n = 350,000). DENV2-infected cells, cytopathic effect rescue, plate reader. AID 651640; in the data active means CPE inhibition above about 20%, passing the limit was not always enough; inconclusive means no clear call, values can overlap the other calls; tested in BHK-21 cells;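 further: 0% = median of neutral control wells and 100% = median of positive control wells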
S100A4 MyoIIA: blocks human S100A4 binding to myosin IIA peptide | P26447 | S100A4/TAMRA-MyoIIA peptide fluorescence polarization | inhibition, % at 10.7 µM | actives 0.14% (n = 360,000);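 active means mean inhibition of at least 70% across replicates, with every replicate also reaching that level; inconclusive means mean inhibition reaches 70% but some replicates fall short; inactive means mean inhibition below 70%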
Target sequence (P26447 whole entry, looked up): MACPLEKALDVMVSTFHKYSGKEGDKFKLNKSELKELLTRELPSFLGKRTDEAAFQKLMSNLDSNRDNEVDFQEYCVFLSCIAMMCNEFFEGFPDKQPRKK
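assay system = human S100A4 monomer with TAMRA-labelled myosin IIA peptide | also added = labelled myosin peptide probe, 5 nM | incubation = 5 min between mix addition and reading | control set = DMSO and TFP controls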
Cneo AK release: Cryptococcus neoformans lysis via adenylate kinase release. actives 0.2% (n = 360,000). C. neoformans lysis, adenylate kinase release luminescence, 4 h; normalised: neutral wells 0, clomiphene wells 100. lysis activity, % at 15 µM;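 active means mean lysis activity across replicates of at least 80%, whatever share of replicates individually reach that level; inactive means mean lysis activity below 80%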
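Test system: log-phase Cryptococcus neoformans yeast cells. Input: 5 × 10^6 yeast cells/mL. Medium: fresh YPD growth medium. Doses: single dose. Incubation: static 4 h at 37 °C with compound, 1 h detection. Measured by: luminescent adenylate kinase detection reagent. Read-out: signal increase indicating cell lysis. Benchmarks: Clomiphene.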
AF4-AF9 inh: MLL-AF4/AF9 protein interaction inhibition | AlphaScreen, biotin-AF4 peptide binding to FLAG-AF9 | inhibition, % at 10 µM | actives 0.47% (n = 350,000) | AID 651704;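 active means every replicate reaching a set inhibition limit, whatever the replicate mean, cut at about 25% in these data; inconclusive means mean inhibition reaches that limit but some replicates miss it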;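 further: 0% = plate neutral control median and 100% = total signal loss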
Target sequence (P42568 whole entry, looked up): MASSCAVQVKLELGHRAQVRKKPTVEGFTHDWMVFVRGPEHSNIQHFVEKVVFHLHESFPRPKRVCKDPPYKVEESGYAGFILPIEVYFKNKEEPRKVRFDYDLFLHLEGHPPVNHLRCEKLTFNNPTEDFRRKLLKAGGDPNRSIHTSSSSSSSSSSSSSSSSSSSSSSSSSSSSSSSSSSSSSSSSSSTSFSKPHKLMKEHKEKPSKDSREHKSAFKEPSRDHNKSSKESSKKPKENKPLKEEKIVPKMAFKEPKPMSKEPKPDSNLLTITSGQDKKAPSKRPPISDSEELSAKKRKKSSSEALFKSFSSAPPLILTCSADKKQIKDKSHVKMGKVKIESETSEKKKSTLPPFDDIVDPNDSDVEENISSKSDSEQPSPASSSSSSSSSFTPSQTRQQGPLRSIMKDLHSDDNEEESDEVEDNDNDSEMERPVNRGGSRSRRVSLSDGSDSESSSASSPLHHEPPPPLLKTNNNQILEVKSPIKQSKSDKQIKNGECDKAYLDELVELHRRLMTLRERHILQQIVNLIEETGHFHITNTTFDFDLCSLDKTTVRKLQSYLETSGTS
Starred values were filed as active, the others as inactive; ? = inconclusive; nt = no result shown; ! = not confirmed by another sample. This is a sample that favours compounds with a hit; in the whole collection about 3.2% have one here.

SMILES | rRNA inh HTS | PfHsp90 yeast 2 | DENV2 CPE | S100A4 MyoIIA | Cneo AK release | AF4-AF9 inh
C=CCOc1c(Br)cc(C2C3=C(CCCC3=O)N(C)C3=C2C(=O)CCC3)cc1OCC | -34.2* | 18.2 | nt | 2.7 | nt | -24.7
CC(=O)Nc1ccc(S(=O)(=O)N(CC(=O)Nc2cc(C)on2)Cc2ccc(F)cc2)cc1 | -24.2* | -21.3 | 19.5 | 5.1 | nt | 2.2
O=[N+]([O-])c1ccc(N2CCN(S(=O)(=O)c3ccccc3)CC2)cc1NCC1CCCO1 (configuration not stated) | nt | 3.2 | nt | nt | 7.4 | nt
CO[C@@H]1CN(C)C(=O)c2cc(NC(=O)C3CC3)ccc2OC[C@@H](C)N(Cc2ccncc2)C[C@H]1C | -2.3 | nt | -2.4 | 2.5 | 0.5 | 0.4
O=S(=O)(CS(=O)(=O)Oc1ccccc1)Oc1ccccc1 | 9.9 | -3.0 | 23.5* | -2.2 | nt | -3.0
C[C@@H]1CN([C@@H](C)CO)C(=O)Cc2cc(NC(=O)c3ccncc3)ccc2O[C@H]1CN(C)Cc1ccncc1 | 1.1 | nt | 7.3 | 3.5 | 100.0* | -3.0
C#CCOCCOCCOCCNc1nc(OC)nc(N2CCN(C(=O)[C@H](CCC(=O)O)n3cc(C(N)CO)nn3)CC2)n1 (some centres not stated) | 4.2 | 9.6 | 23.1* | 0.0 | -1.3 | 1.1
CCCc1cn(CC[C@@H]2CC[C@H](NC(=O)C3CCCC3)[C@@H](CO)O2)nn1 | 4.2 | nt | -1.5 | 31.9 | -0.3 | -0.3
C[C@@H]1CCCCO[C@@H](CN(C)S(=O)(=O)c2cn(C)cn2)[C@H](C)CN([C@@H](C)CO)C(=O)c2cc(N(C)C)ccc2O1 | 3.9 | nt | 52.9* | -11.1 | -2.4 | -0.2
O=C(c1ccccn1)N1C[C@@H]2[C@H](c3ccccc31)[C@H](CO)N2C(=O)Nc1ccccc1 | 3.9 | nt | 1.9 | -27.0 | -0.5 | 2.4
Cc1ccc(S(=O)(=O)N(C)C[C@@H]2OCCCC[C@@H](C)Oc3ccc(NS(C)(=O)=O)cc3C(=O)N([C@H](C)CO)C[C@H]2C)cc1 | -1.7 | nt | -0.3 | -3.9 | 1.4 | -2.0
O=S(=O)(N[C@@H]1CC[C@H](CCn2cc(-c3ccccn3)nn2)O[C@H]1CO)c1cccc(Cl)c1 | -1.1 | nt | 9.2 | -1.5 | -5.6 | 1.8
CCCc1cn(CC[C@@H]2CC[C@H](NC(=O)C3CCCC3)[C@H](CO)O2)nn1 | 0.7 | nt | -12.2 | 116.1* | -2.6 | -2.6
CN(C)CCCNC(=S)NCC(c1ccc(Cl)cc1Cl)c1c[nH]c2ccccc12 (configuration not stated) | -58.5 | 2.0 | -4.0 | -0.9 | 1.6 | 35.3*
O=C(C[C@@H]1CC[C@H](NS(=O)(=O)c2ccc(F)cc2)[C@H](CO)O1)N1CCC(Cc2ccccc2)CC1 | -2.8 | nt | 6.0 | -6.9 | 45.2 | -3.9
C[C@@H]1CN([C@@H](C)CO)C(=O)c2cccc(NC(=O)Nc3ccccc3)c2O[C@H]1CN(C)C(=O)Nc1ccc(C(F)(F)F)cc1 | -0.5 | nt | -1.1 | 7.5 | -3.3 | 2.0
O=C(C[C@@H]1CC[C@@H]2[C@H](COC[C@H](O)CN2Cc2cccc(C(F)(F)F)c2)O1)NCc1ccc(Cl)cc1 | -56.7 | nt | -3.0 | 1.3 | 82.9* | 5.8
N#Cc1ccc(-c2ccc([C@@H]3[C@@H](CO)N4CCCCN(C(=O)Nc5ccc(F)cc5)C[C@@H]34)cc2)cc1 | -2.4 | nt | -1.9 | -4.5 | 8.9 | -12.7
C[C@@H]1CCCCO[C@@H](CN(C)S(C)(=O)=O)[C@H](C)CN([C@H](C)CO)C(=O)c2cc(NC(=O)CCC(F)(F)F)ccc2O1 | 0.9 | nt | nt | nt | nt | nt
COc1cc(OC)c(OC)cc1CN1CCCC(C(=O)c2sccc2C)C1 (configuration not stated) | -2.9 | 2.8 | 1.0 | 3.1 | -1.3 | 13.4
CO[C@H]1CN(C)C(=O)c2cc(NS(=O)(=O)CC(F)(F)F)ccc2OC[C@@H](C)N(Cc2ccccn2)C[C@@H]1C | -1.2 | nt | -0.4 | 1.5 | 2.3 | -17.6
O=C(COC(=O)c1cccc(S(=O)(=O)N2CCCCCC2)c1)Nc1ccccc1C(F)(F)F | 2.0 | 9.0 | 18.1 | -4.4 | 2.3 | -0.6
CO[C@H]1CN(C)C(=O)c2cc(NS(=O)(=O)c3cn(C)cn3)ccc2OC[C@H](C)N(CC2CC2)C[C@@H]1C | 2.1 | nt | -3.4 | -1.4 | 41.8 | -1.0
CN1[C@@H]2c3ccc(-c4ccccc4F)c(=O)n3C[C@H]1[C@H](CO)[C@H]2C(=O)NCc1ccccn1 | 0.2 | nt | -2.4 | 4.8 | 0.2 | 0.4
Cc1cccc(C=NNc2cc(C)c3cccc(C)c3n2)n1 | -4.9 | nt | ? | 2.8 | nt | 25.1*
SMILES | rRNA inh HTS | PfHsp90 yeast 2 | DENV2 CPE | S100A4 MyoIIA | Cneo AK release | AF4-AF9 inh
CN(C)S(=O)(=O)c1cccc(-c2csc(=Nc3ccccc3)n2CCCN2CCOCC2)c1 | -5.3 | 4.3 | -2.1 | -3.3 | 0.8 | 32.0*
Cc1noc(C)c1S(=O)(=O)N(C)C[C@@H]1OCCCC[C@@H](C)Oc2ccc(NC(=O)CCCCCC(=O)Nc3ccccc3N)cc2C(=O)N([C@H](C)CO)C[C@@H]1C | -2.4 | nt | -2.9 | 4.8 | 108.1* | 2.4
COc1ccccc1NC(=O)N1CCCCN2[C@@H](CO)[C@@H](c3ccc(C#CC4CCCC4)cc3)[C@@H]2C1 | -57.2 | nt | 2.1 | -4.8 | 48.2 | 11.1
CCOCC(=O)Nc1c(C(=O)Nc2ccc3c(c2)OCCO3)oc2ccccc12 | -25.0* | -4.5 | -6.5 | -1.8 | nt | 1.7
C[C@H]1CN([C@@H](C)CO)C(=O)c2cccc(NC(=O)C3CC3)c2O[C@@H]1CN(C)C | 4.3 | nt | 23.3* | -4.7 | -2.0 | 2.2
C[C@H](CO)N1C[C@H](C)[C@@H](CN(C)C(=O)Nc2ccc(C(F)(F)F)cc2)Oc2c(NC(=O)C3CCCCC3)cccc2C1=O | -5.3 | -28.8 | 22.1*! | -6.0 | -1.0 | -0.7
C[C@@H]1CCCCO[C@H](CN(C)S(C)(=O)=O)[C@@H](C)CN([C@H](C)CO)C(=O)c2cc(NC(=O)CCC(F)(F)F)ccc2O1 | 2.5 | nt | 115.9* | 8.1 | 0.2 | -8.2
CN1C(=O)c2cc(NC(=O)C3CCCC3)ccc2OC[C@@H]2O[C@@H](CC(=O)NCc3ccccc3F)CC[C@H]21 | 3.1 | nt | ? | -4.1 | nt | 1.2
O=C(NCc1ccccc1)[C@H]1CCCN1C(=O)[C@H]1CCCN1C(=O)c1cccc2ccccc12 | -2.5 | nt | -10.1 | -8.1 | nt | -1.5
COc1ccc2c3c([nH]c2c1)[C@H](CO)N(C(=O)Nc1ccccc1F)CC31CN(C(=O)C2CC2)C1 | -3.7 | nt | 3.0 | nt | nt | 1.2
O=C(NCC1CCN(C(=O)C(=O)c2cc3ccccc3o2)CC1)c1ccc2c(c1)OCCCO2 | -16.5* | nt | -5.1 | 2.1 | nt | 1.6
